Laboratory results as given in ChEMBL document CHEMBL1132584, “5-Alkyl-2-(alkylthio)-6-(2,6-dihalophenylmethyl)-3, 4-dihydropyrimidin-4(3H)-ones: novel potent and selective dihydro-alkoxy-benzyl-oxopyrimidine derivatives” (J Med Chem, 1999).
pEC50, pIC50: −log10 of the molar value.

Key:
[1] = tested on: MT4; assay: Selectivity index measured as the ratio of CC50 / EC50.; format: functional
Outline: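 Selectivity index: CC50 in mock-infected MT-4 cells divided by EC50 against HIV-1 IIIB cytopathicity in MT-4 cells, both from MTT read-out after 4-day culture.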

[2] = tested on: MT4; assay: Cytotoxicity against mock-infected MT-4 cells.; format: functional; settings: Homo sapiens
Outline: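 Mock-infected MT-4 cells (1×10^4/well) incubated 4 days at 37 °C alongside the antiviral assay with serial compound dilutions (from 200 mM DMSO stock); viability read by MTT; CC50 is the dose lowering viability of mock-infected cells by 50%; means of at least two separate experiments.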

[3] = tested on: MT4; assay: Concentration required to achieve 50% protection of MT-4 cells from HIV-1-induced cytopathogenicity.; format: functional, cell-based; settings: Homo sapiens
Outline: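 MT-4 cells (1×10^4/well) exposed to test compound dilutions (DMSO stock 200 mM, diluted in medium), then infected with HIV-1 IIIB at 100 CCID50/well; 4-day incubation at 37 °C; viable cells counted by MTT; EC50 is the dose giving 50% protection from virus-induced cytopathicity; means of at least two separate experiments.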

[4] = target: Human immunodeficiency virus type 1 reverse transcriptase (Human immunodeficiency virus 1, UniProt Q72547); assay: Concentration required to inhibit the HIV-1 reverse transcriptase activity by 50%.
Outline: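 Purified recombinant HIV-1 RT, RNA-dependent polymerase activity. Substrate: [³H]dGTP, […] (1 Ci/mmol). Reaction 30 min at 37 °C, then acid-insoluble radioactivity counted on glass-fibre filters.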

| SMILES | Selectivity index [1] | CC50 [2] | pEC50 [3] | pIC50 [4] |
| --- | --- | --- | --- | --- |
| CCC(C)Sc1nc(O)c(C)c(Cc2c(Cl)cccc2Cl)n1 (stereo not drawn) | >4000 SI | > 200000 nM | 7.30 | 7.22 |
| Oc1cc(Cc2c(Cl)cccc2Cl)nc(SC2CCCC2)n1 | >500 SI | > 200000 nM | 6.40 | 6.40 |
| CCC(C)Sc1nc(O)cc(Cc2ccc([N+](=O)[O-])cc2)n1 (stereo not drawn) | 101 SI | 151000 nM | 5.82 | 5.92 |
| Oc1cc(Cc2ccccc2)nc(SC2CCCC2)n1 | 86 SI | – | – | 5.80 |
| CCC(C)Sc1nc(O)cc(Cc2cccc(Cl)c2)n1 (stereo not drawn) | 58 SI | 116000 nM | 5.70 | 5.72 |
| Cc1c(O)nc(SCC(C)C)nc1Cc1c(F)cccc1F | 1640 SI | 164000 nM | 7.00 | 7.05 |
| CC(C)CSc1nc(O)cc(Cc2c(Cl)cccc2Cl)n1 | >444 SI | > 200000 nM | 6.35 | 6.22 |
| Oc1cc(Cc2c(F)cccc2F)nc(SC2CCCCC2)n1 | >2500 SI | > 200000 nM | 7.10 | 7.05 |
| CCC(C)Sc1nc(O)cc(Cc2ccc(Cl)cc2)n1 (stereo not drawn) | 24 SI | 120000 nM | 5.30 | 5.32 |
| CCC(C)Sc1nc(O)cc(Cc2ccccc2Cl)n1 (stereo not drawn) | 200 SI | 200000 nM | 6.00 | 5.80 |
| Cc1c(O)nc(SC2CCCC2)nc1Cc1ccccc1 | >333 SI | > 200000 nM | – | 6.30 |
| Cc1c(O)nc(SC(C)C)nc1Cc1c(Cl)cccc1Cl | >154 SI | > 200000 nM | 5.89 | 5.94 |
| CC(C)Sc1nc(Cc2c(F)cccc2F)cc(=O)[nH]1 | >4000 SI | > 200000 nM | 7.30 | 7.30 |
| CSc1nc(O)cc(Cc2c(F)cccc2F)n1 | >247 SI | > 200000 nM | 6.09 | 6.10 |
| CCCCSc1nc(O)cc(Cc2c(F)cccc2F)n1 | 900 SI | 162000 nM | 6.74 | 6.70 |
| Cc1c(O)nc(SC2CCCC2)nc1Cc1c(Cl)cccc1Cl | >111 SI | > 200000 nM | 5.74 | 5.77 |
| CCC(C)Sc1nc(O)cc(Cc2ccccc2)n1 (stereo not drawn) | 125 SI | – | – | 6.00 |
| CCC(C)Sc1nc(O)c(C)c(Cc2ccc([N+](=O)[O-])cc2)n1 (stereo not drawn) | >100 SI | > 200000 nM | 5.70 | 5.74 |
| CCCCSc1nc(O)c(C)c(Cc2c(Cl)cccc2Cl)n1 | >171 SI | > 200000 nM | 5.96 | 5.94 |
| CC(C)Sc1nc(O)cc(Cc2c(Cl)cccc2Cl)n1 | >105 SI | > 200000 nM | 5.72 | 5.82 |
| CCC(C)Sc1nc(O)c(C)c(Cc2cccc(F)c2)n1 (stereo not drawn) | >166 SI | > 200000 nM | 5.92 | 5.82 |
| CCC(C)Sc1nc(O)c(C)c(Cc2ccccc2Cl)n1 (stereo not drawn) | >741 SI | > 200000 nM | 6.57 | 6.40 |
| CSc1nc(O)c(C)c(Cc2c(Cl)cccc2Cl)n1 | 5.2 SI | > 200000 nM | 4.42 | – |
| CCC(C)Sc1nc(O)c(C)c(Cc2ccccc2F)n1 (stereo not drawn) | 341 SI | 140000 nM | 6.39 | 6.39 |
| Cc1c(O)nc(SC2CCCCC2)nc1Cc1c(Cl)cccc1Cl | >9 SI | > 200000 nM | 4.66 | 5.31 |
| CSc1nc(O)cc(Cc2c(Cl)cccc2Cl)n1 | >62 SI | > 200000 nM | 5.49 | 5.52 |

| SMILES | Selectivity index [1] | CC50 [2] | pEC50 [3] | pIC50 [4] |
| --- | --- | --- | --- | --- |
| CCC(C)Sc1nc(O)cc(Cc2c(Cl)cccc2Cl)n1 (stereo not drawn) | >1428 SI | > 200000 nM | 6.85 | 7.00 |
| Cc1c(O)nc(SC2CCCCC2)nc1Cc1c(F)cccc1F | >2222 SI | > 200000 nM | 7.05 | 7.15 |
| CCC(C)Sc1nc(O)c(C)c(Cc2ccc(Cl)cc2)n1 (stereo not drawn) | >20 SI | > 200000 nM | 5.02 | 5.07 |
| Oc1cc(Cc2c(Cl)cccc2Cl)nc(SC2CCCCC2)n1 | >333 SI | > 200000 nM | 6.22 | 6.40 |
| Cc1c(O)nc(SCC(C)C)nc1Cc1c(Cl)cccc1Cl | >166 SI | > 200000 nM | 5.92 | 5.96 |
| CCC(C)Sc1nc(O)c(C)c(Cc2cccc([N+](=O)[O-])c2)n1 (stereo not drawn) | >571 SI | > 200000 nM | 6.46 | 6.40 |
| CCC(C)Sc1nc(O)cc(Cc2cccc([N+](=O)[O-])c2)n1 (stereo not drawn) | 392 SI | 157000 nM | 6.40 | 6.52 |
| Cc1c(Cc2c(F)cccc2F)nc(SC2CCCC2)[nH]c1=O | >2500 SI | > 200000 nM | 7.10 | 7.10 |
| CCC(C)Sc1nc(O)cc(Cc2c(F)cccc2F)n1 (stereo not drawn) | >5000 SI | > 200000 nM | 7.40 | 7.30 |
| CCC(C)Sc1nc(O)c(C)c(Cc2cccc(Cl)c2)n1 (stereo not drawn) | >208 SI | > 200000 nM | 6.02 | 6.05 |
| CCC(C)Sc1nc(O)cc(Cc2ccccc2[N+](=O)[O-])n1 (stereo not drawn) | >800 SI | > 200000 nM | 6.60 | 6.52 |
| CCCCSc1nc(O)cc(Cc2c(Cl)cccc2Cl)n1 | >454 SI | > 200000 nM | 6.36 | 6.30 |
| CCOCn1c(Cc2ccccc2)c(C(C)C)c(=O)[nH]c1=O [EMIVIRINE] | 6666 SI | 200000 nM | 7.52 | 7.40 |
| CSc1nc(O)c(C)c(Cc2c(F)cccc2F)n1 | 1053 SI | 200000 nM | 6.72 | 6.70 |
| CCCCSc1nc(O)c(C)c(Cc2c(F)cccc2F)n1 | >2500 SI | > 200000 nM | 7.10 | 7.05 |
| O=c1cc(Cc2c(F)cccc2F)nc(SC2CCCC2)[nH]1 | >2500 SI | > 200000 nM | 7.10 | 7.10 |
| CCC(C)Sc1nc(O)cc(Cc2ccc(F)cc2)n1 (stereo not drawn) | 23 SI | > 200000 nM | 5.06 | 5.13 |
| CCC(C)Sc1nc(O)cc(Cc2cccc(F)c2)n1 (stereo not drawn) | >286 SI | > 200000 nM | 6.15 | 6.22 |
| CCC(C)Sc1nc(O)cc(Cc2ccccc2F)n1 (stereo not drawn) | 769 SI | 200000 nM | 6.59 | 6.52 |
| CCC(C)Sc1nc(O)c(C)c(Cc2ccccc2)n1 (stereo not drawn) | 140 SI | – | – | 6.30 |
| Cc1ccnc2c1NC(=O)c1cccnc1N2C1CC1 [NEVIRAPINE] | – | > 200000 nM | – | – |
| Cc1c(Cc2c(F)cccc2F)nc(SC(C)C)[nH]c1=O | >4000 SI | > 200000 nM | 7.30 | 7.30 |
| CCC(C)Sc1nc(O)c(C)c(Cc2c(F)cccc2F)n1 (stereo not drawn) | >4000 SI | > 200000 nM | 7.30 | 7.30 |
| CCC(C)Sc1nc(O)c(C)c(Cc2ccc(F)cc2)n1 (stereo not drawn) | 9.5 SI | 105000 nM | 4.96 | 4.89 |
| CC(C)CSc1nc(O)cc(Cc2c(F)cccc2F)n1 | 1300 SI | 182000 nM | 6.85 | 6.70 |
